Source: ChEMBL document CHEMBL1155990, “Synthesis of novel pyrazole carboxamide derivatives and discovery of modulators for apoptosis or autophagy in A549 lung cancer cells” (2009)
Active and inactive are the calls of the source. The calls are words filed in the database; no cut-off is given here.

Assays:
A549 [1] = experiment: Anticancer activity against human A549 lung cancer cells assessed as decrease in cell viability at 10 uM after 48 hrs relative to control by MTT assay; assay type: functional
Summary of the method: (§1)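 A549 cells exposed to compound in culture medium; viability measured by MTT assay and expressed as % of untreated control (100%).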

A549 [2] = experiment: Anticancer activity against human A549 lung cancer cells assessed as decrease in cell viability at 10 uM after 24 hrs relative to control by MTT assay; assay type: functional; summary of the method: as §1
A549 [3] = experiment: Induction of necrosis in human A549 lung cancer cells assessed as LDH activity at 10 uM after 48 hrs; assay type: functional, cell-based
Summary of the method: (§2)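 A549 cells treated at 10 or 20 µM for 48 h; LDH activity measured in culture medium as necrosis marker; compared with control, n = 4.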

A549 [4] = experiment: Induction of apoptosis in human A549 lung cancer cells assessed as nuclear DNA fragmentation at 20 uM after 48 hrs by hoechst 33258 staining; assay type: functional, cell-based
Summary of the method: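 A549 cells treated at 20 µM for 48 h; chromatin condensation and DNA fragmentation visualized by Hoechst 33258 staining under fluorescence microscope (200×); compared with control, n = 3.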

A549 [5] = experiment: Effect on human A549 lung cancer cell morphology assessed as rounding and detachment of cells at 20 uM after 48 hrs relative to control by inverted phase contrast microscopy; assay type: functional, cell-based
Summary of the method: (§3)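 A549 cells treated at 20 µM; morphology photographed at 200× under an inverted phase contrast microscope.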

A549 [6] = experiment: Anticancer activity against human A549 lung cancer cells assessed as decrease in cell viability at 20 uM after 24 hrs relative to control by MTT assay; assay type: functional, cell-based; summary of the method: as §1
A549 [7] = experiment: Effect on human A549 lung cancer cell morphology assessed as rounding and detachment of cells at 20 uM after 24 hrs by inverted phase contrast microscopy; assay type: functional, cell-based; summary of the method: as §3
A549 [8] = experiment: Induction of necrosis in human A549 lung cancer cells assessed as LDH activity at 20 uM after 48 hrs; assay type: functional, cell-based; summary of the method: as §2
A549 [9] = experiment: Anticancer activity against human A549 lung cancer cells assessed as decrease in cell viability at 20 uM after 48 hrs relative to control by MTT assay; assay type: functional; summary of the method: as §1
A549 [10] = experiment: Induction of autophagy in human A549 lung cancer cells assessed as acidic vesicle level at 20 uM after 24 hrs by acridine orange staining; assay type: functional, cell-based
Summary of the method: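 A549 cells treated 24 h; acidic cellular compartment volume visualized by acridine orange staining under fluorescence microscope (200×); compared with control, n = 3.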

A549 [11] = experiment: Effect on human A549 lung cancer cell morphology assessed as vacuolation of cells at 20 uM after 48 hrs relative to control by inverted phase contrast microscopy; assay type: functional, cell-based; summary of the method: as §3
A549 [12] = experiment: Effect on human A549 lung cancer cell morphology assessed as vacuolation of cells at 20 uM after 24 hrs by inverted phase contrast microscopy; assay type: functional, cell-based; summary of the method: as §3

SMILES | Activity (A549 [1]) | Activity (A549 [2]) | Activity (A549 [3]) | Activity (A549 [4]) | Activity (A549 [5]) | Activity (A549 [6]) | Activity (A549 [7]) | Activity (A549 [8]) | Activity (A549 [9]) | Activity (A549 [10]) | Activity (A549 [11]) | Activity (A549 [12])
CC(C)(C)c1ccc(Cn2nc(-c3ccc(Cl)cc3)cc2C(=O)NCCc2ccccc2)cc1 | 44.46% | 59.32% | inactive | Active | Active | Active | Active | inactive |  |  |  | 
COc1cccc(CCNC(=O)c2cc(-c3ccccc3)nn2Cc2ccc(C(C)(C)C)cc2)c1 | inactive | inactive |  |  |  | inactive |  |  | inactive |  |  | 
COc1cccc(CCNC(=O)c2cc(-c3ccc(Cl)cc3)nn2Cc2ccc(C(C)(C)C)cc2)c1 | 24.07% | 45.52% | inactive | Active | Active | Active | Active | inactive | 10.43% |  |  | 
CC(C)(C)c1ccc(Cn2nc(-c3ccccc3)cc2C(=O)NCCc2ccc(F)cc2)cc1 | inactive | inactive |  |  |  | inactive |  |  | inactive |  |  | 
CC(C)(C)c1ccc(Cn2nc(-c3ccccc3)cc2C(=O)NCCc2ccccc2F)cc1 | inactive | inactive |  |  |  | inactive |  |  | inactive |  |  | 
CC(C)(C)c1ccc(Cn2nc(-c3ccc(Cl)cc3)cc2C(=O)NCCc2ccc(F)cc2)cc1 | Active | Active | inactive |  |  | Active |  | inactive |  | Active | Active | Active
CC(C)(C)c1ccc(Cn2nc(-c3ccc(Cl)cc3)cc2C(=O)NCCc2ccccc2F)cc1 | Active | Active | inactive |  | Active | Active |  | inactive | Active | Active |  | Active
CC(C)(C)c1ccc(Cn2nc(-c3ccccc3)cc2C(=O)NCCc2ccccc2)cc1 | inactive | inactive |  |  |  | inactive |  |  | inactive |  |  | 
